In brackets after ≈: the same amount, converted by molar mass.
How the values were obtained:
Assay type in all cases: functional
Candida albicans [1] = assay: In vitro antimicrobial activity against Candida albicans (24)
How it was run: (§1)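 Candida: broth microdilution MIC in phosphate-buffered Yeast Nitrogen Base broth with glucose (1% w/v) and L-asparagine (0.15% w/v); inoculum about 10^4 cfu/mL; 37 °C, 20–24 h.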

Staphylococcus aureus [2] = assay: In vitro antimicrobial activity against Staphylococcus aureus L165
How it was run: (§2)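 Broth microdilution MIC in Oxoid Iso-Sensitest broth; inoculum about 10^4 cfu/mL; 37 °C for 20–24 h.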

Proteus vulgaris = assay: In vitro antimicrobial activity against Proteus vulgaris ATCC881; how it was run: as §2
Bacteroides fragilis = assay: In vitro antimicrobial activity against Bacteroides fragilis ATCC 25285
How it was run: (§3)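 Anaerobe MIC by broth microdilution in Wilkins-Chalgren broth; inoculum 5 × 10^5 cfu/mL; 37 °C.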

Gardnerella vaginalis [3] = assay: In vitro antimicrobial activity against Gardnerella vaginalis (MIC90)
How it was run: (§4)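 Agar dilution MIC in Casman medium with 5% (v/v) whole and 0.15% (v/v) lysed rabbit blood; inoculum about 10^5 cfu; 48 h at 37 °C under N2-CO2-H2 (80:10:10).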

Enterococcus faecalis = assay: In vitro antimicrobial activity against Enterococcus faecalis ATCC 7080; how it was run: as §2
Nakaseomyces glabratus = assay: In vitro antimicrobial activity against Candida glabrata (1)1; how it was run: as §1
Streptococcus pneumoniae = assay: In vitro antimicrobial activity against Streptococcus pneumoniae L44
How it was run: (§5)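 Streptococci: broth microdilution MIC in Todd Hewitt broth; inoculum about 10^4 cfu/mL; 37 °C, 20–24 h.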

Neisseria gonorrhoeae = assay: In vitro antimicrobial activity against Neisseria gonorrhoeae L997
How it was run: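 Broth microdilution MIC in GC Base broth plus 1% (v/v) IsoVitaleX; inoculum about 10^4 cfu/mL; 37 °C.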

Staphylococcus aureus [4] = assay: In viro antimicrobial activity against Staphylococcus aureus L165 10 x e+6 cfu/ml
How it was run: (§6)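 Broth microdilution MIC against S. aureus L165 in Iso-Sensitest broth, 37 °C, 20–24 h.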

Cutibacterium acnes = assay: In vitro antimicrobial activity against Propionibacterium acnes ATCC 6919; how it was run: as §3
Escherichia coli = assay: In vitro antimicrobial activity against Escherichia coli L47; how it was run: as §2
[5] = tested on: Staphylococcus haemolyticus; assay: In vitro antimicrobial activity against Staphylococcus haemolyticus L602; how it was run: as §2
[6] = tested on: Staphylococcus epidermidis; assay: In vitro antimicrobial activity against Staphylococcus epidermidis ATCC 12228; how it was run: as §2
Candida albicans [7] = assay: In vitro antimicrobial activity against Candida albicans L145; how it was run: as §1
Streptococcus pyogenes = assay: In vitro antimicrobial activity against Streptococcus pyogenes L49; how it was run: as §5
Candida [8] = assay: Minimum inhibition concentration for 90% inhibition against Candida species; how it was run: as §1
Trichomonas vaginalis [9] = assay: In vitro antimicrobial activity against Trichomonas vaginalis
How it was run: (§7)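 Broth microdilution in Trichomonas Culture Medium Base plus 10% horse serum; about 10^5 cells/mL; 48 h at 37 °C under N2-CO2-H2; MIC read by microscopy for viable (motile) protozoa.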

Gardnerella vaginalis [10] = assay: In vitro antimicrobial activity against Gardnerella vaginalis (MIC50); how it was run: as §4
Candida [11] = assay: Minimum inhibition concentration for 50% inhibition against Candida species; how it was run: as §1
Staphylococcus aureus [12] = assay: In vitro antimicrobial activity against Staphylococcus aureus L1 65 30% bovine serum; how it was run: as §6
Pseudomonas aeruginosa = assay: In vitro antimicrobial activity against Pseudomonas aeruginosa ATCC 10145; how it was run: as §2
Candida tropicalis = assay: In vitro antimicrobial activity against Candida tropicalis (2); how it was run: as §1
Haemophilus influenzae = assay: In vitro antimicrobial activity against Haemophilus influenza ATCC 19418
How it was run: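 Broth microdilution MIC in Brain Heart Infusion broth plus 1% (v/v) supplement C; inoculum about 10^4 cfu/mL; 37 °C.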

Staphylococcus aureus [13] = assay: In viro antimicrobial activity against Staphylococcus aureus L16510 x e+6 cfu/ml; how it was run: as §6
Trichomonas vaginalis [14] = assay: Antimicrobial activity against Trichomonas vaginalis; how it was run: as §7
Candida albicans [15] = assay: In vitro antimicrobial activity against Candida albicans(24); how it was run: as §1

| SMILES | MIC (Staphylococcus aureus [2]) [µg/mL] | MIC (Proteus vulgaris) [µg/mL] | MIC (Bacteroides fragilis) [µg/mL] | MIC90 (Gardnerella vaginalis [3]) [µg/mL] | MIC (Enterococcus faecalis) [µg/mL] | MIC (Streptococcus pneumoniae) [µg/mL] | MIC (Neisseria gonorrhoeae) [µg/mL] | MIC (Staphylococcus aureus [4]) [µg/mL] | MIC (Cutibacterium acnes) [µg/mL] | MIC (Escherichia coli) [µg/mL] | MIC [6] [µg/mL] | MIC (Candida albicans [7]) [µg/mL] | MIC (Streptococcus pyogenes) [µg/mL] | MIC90 (Candida [8]) [µg/mL] | MIC50 (Gardnerella vaginalis [10]) [µg/mL] | MIC50 (Candida [11]) [µg/mL] | MIC (Staphylococcus aureus [12]) [µg/mL] | MIC (Pseudomonas aeruginosa) [µg/mL] | MIC (Haemophilus influenzae) [µg/mL] | MIC [5] [µg/mL] | other results |
| --- | --- | --- | --- | --- | --- | --- | --- | --- | --- | --- | --- | --- | --- | --- | --- | --- | --- | --- | --- | --- | --- |
| COC(=O)c1cc2cc3c(c(O)c2c(=O)o1)OC1(CC2=C(O1)C(=O)c1c(O)c(NCCN)cc(O)c1C2=O)CC3O (centres undefined) | 1 (≈ 1.77 µM) | > 128 | > 128 |  | 2 (≈ 3.53 µM) | 1 (≈ 1.77 µM) | 64 (≈ 113 µM) | 1 (≈ 1.77 µM) | 0.5 (≈ 0.883 µM) | > 128 | 1 (≈ 1.77 µM) | > 128 | 2 (≈ 3.53 µM) |  |  |  | 8 (≈ 14.1 µM) | > 128 | 32 (≈ 56.5 µM) | 1 (≈ 1.77 µM) |  |
| CCNc1cc(O)c2c(c1O)C(=O)C1=C(CC3(CC(O)c4cc5cc(C(=O)OC)oc(=O)c5c(O)c4O3)O1)C2=O (centres undefined) | 0.06 (≈ 0.109 µM) | > 128 | 0.06 (≈ 0.109 µM) | 2 (≈ 3.63 µM) | 0.06 (≈ 0.109 µM) | 0.06 (≈ 0.109 µM) | 0.06 (≈ 0.109 µM) | 0.06 (≈ 0.109 µM) | 0.06 (≈ 0.109 µM) | > 128 | 0.06 (≈ 0.109 µM) | 2 (≈ 3.63 µM) | 0.06 (≈ 0.109 µM) | 4 (≈ 7.25 µM) | 2 (≈ 3.63 µM) | 2 (≈ 3.63 µM) | 1 (≈ 1.81 µM) | > 128 | 0.06 (≈ 0.109 µM) | 0.06 (≈ 0.109 µM) | MIC (Candida albicans [1]): 0.25 µg/mL (≈ 0.453 µM); MIC (Nakaseomyces glabratus): 32 µg/mL (≈ 58 µM); MIC (Trichomonas vaginalis [9]): 8 µg/mL (≈ 14.5 µM); MIC (Candida tropicalis): 64 µg/mL (≈ 116 µM) |
| COC(=O)c1cc2cc3c(c(O)c2c(=O)o1)OC1(CC2=C(O1)C(=O)c1c(O)c(NCC#N)cc(O)c1C2=O)CC3O (centres undefined) | 0.13 (≈ 0.231 µM) | > 128 | 0.5 (≈ 0.889 µM) |  | 0.13 (≈ 0.231 µM) | 0.03 (≈ 0.0533 µM) | 0.06 (≈ 0.107 µM) | 0.13 (≈ 0.231 µM) | 0.016 (≈ 0.0284 µM) | > 128 | 0.13 (≈ 0.231 µM) | > 128 | 0.13 (≈ 0.231 µM) |  |  |  | 2 (≈ 3.56 µM) | > 128 | 0.13 (≈ 0.231 µM) | 0.13 (≈ 0.231 µM) |  |

Compounds with a lower MIC (Staphylococcus aureus [2]), results first:

| MIC (Staphylococcus aureus [2]) [µg/mL] | MIC (Proteus vulgaris) [µg/mL] | MIC (Bacteroides fragilis) [µg/mL] | MIC90 (Gardnerella vaginalis [3]) [µg/mL] | MIC (Enterococcus faecalis) [µg/mL] | MIC (Streptococcus pneumoniae) [µg/mL] | MIC (Neisseria gonorrhoeae) [µg/mL] | MIC (Staphylococcus aureus [4]) [µg/mL] | MIC (Cutibacterium acnes) [µg/mL] | MIC (Escherichia coli) [µg/mL] | MIC [6] [µg/mL] | MIC (Candida albicans [7]) [µg/mL] | MIC (Streptococcus pyogenes) [µg/mL] | MIC90 (Candida [8]) [µg/mL] | MIC50 (Gardnerella vaginalis [10]) [µg/mL] | MIC50 (Candida [11]) [µg/mL] | MIC (Staphylococcus aureus [12]) [µg/mL] | MIC (Pseudomonas aeruginosa) [µg/mL] | MIC (Haemophilus influenzae) [µg/mL] | SMILES | MIC [5] [µg/mL] | other results |
| --- | --- | --- | --- | --- | --- | --- | --- | --- | --- | --- | --- | --- | --- | --- | --- | --- | --- | --- | --- | --- | --- |
| 0.016 (≈ 0.0298 µM) | > 128 | 0.03 (≈ 0.0558 µM) | 2 (≈ 3.72 µM) | 0.03 (≈ 0.0558 µM) | 0.016 (≈ 0.0298 µM) | 0.06 (≈ 0.112 µM) | 0.06 (≈ 0.112 µM) | 0.008 (≈ 0.0149 µM) | > 128 | 0.008 (≈ 0.0149 µM) | 2 (≈ 3.72 µM) | 0.03 (≈ 0.0558 µM) | 2 (≈ 3.72 µM) | 1 (≈ 1.86 µM) | 2 (≈ 3.72 µM) | 0.25 (≈ 0.465 µM) | > 128 | 0.13 (≈ 0.242 µM) | CNc1cc(O)c2c(c1O)C(=O)C1=C(CC3(CC(O)c4cc5cc(C(=O)OC)oc(=O)c5c(O)c4O3)O1)C2=O (centres undefined) | 0.016 (≈ 0.0298 µM) | MIC (Candida albicans [1]): 0.25 µg/mL (≈ 0.465 µM); MIC (Nakaseomyces glabratus): 128 µg/mL (≈ 238 µM); MIC (Trichomonas vaginalis [9]): 1 µg/mL (≈ 1.86 µM); MIC (Candida tropicalis): 64 µg/mL (≈ 119 µM) |
| 0.03 (≈ 0.0531 µM) | > 128 | 0.03 (≈ 0.0531 µM) |  | 0.06 (≈ 0.106 µM) | 0.03 (≈ 0.0531 µM) | 0.06 (≈ 0.106 µM) | 0.03 (≈ 0.0531 µM) |  | > 128 | 0.016 (≈ 0.0283 µM) | > 128 | 0.13 (≈ 0.23 µM) |  |  |  | 2 (≈ 3.54 µM) | > 128 | 0.13 (≈ 0.23 µM) | CCCNc1cc(O)c2c(c1O)C(=O)C1=C(CC3(CC(O)c4cc5cc(C(=O)OC)oc(=O)c5c(O)c4O3)O1)C2=O (centres undefined) | 0.06 (≈ 0.106 µM) |  |
| 0.016 (≈ 0.0264 µM) | > 128 | 0.06 (≈ 0.0991 µM) |  | 0.03 (≈ 0.0496 µM) | 0.06 (≈ 0.0991 µM) | 0.06 (≈ 0.0991 µM) | 0.03 (≈ 0.0496 µM) | 0.008 (≈ 0.0132 µM) | > 128 | 0.016 (≈ 0.0264 µM) | 8 (≈ 13.2 µM) | 0.13 (≈ 0.215 µM) |  |  |  | 2 (≈ 3.3 µM) | > 128 | 0.06 (≈ 0.0991 µM) | COC(=O)c1cc2cc3c(c(O)c2c(=O)o1)OC1(CC2=C(O1)C(=O)c1c(O)c(NCC(F)(F)F)cc(O)c1C2=O)CC3O (centres undefined) | 0.016 (≈ 0.0264 µM) |  |
| 0.03 (≈ 0.0557 µM) | 32 (≈ 59.4 µM) | 0.25 (≈ 0.464 µM) | 8 (≈ 14.9 µM) | 0.06 (≈ 0.111 µM) | 0.06 (≈ 0.111 µM) | 0.06 (≈ 0.111 µM) |  | 0.03 (≈ 0.0557 µM) | 8 (≈ 14.9 µM) | 0.03 (≈ 0.0557 µM) | 1 (≈ 1.86 µM) | 0.25 (≈ 0.464 µM) | 2 (≈ 3.71 µM) | 8 (≈ 14.9 µM) | 1 (≈ 1.86 µM) | 8 (≈ 14.9 µM) | > 128 | 0.03 (≈ 0.0557 µM) | COC(=O)c1cc2cc3c(c(O)c2c(=O)o1)OC1(Cc2c(O)c4c(c(O)c2O1)C(=O)C(OC)=CC4=O)CC3O (centres undefined) | 0.03 (≈ 0.0557 µM) | MIC (Staphylococcus aureus [13]): 0.06 µg/mL (≈ 0.111 µM); MIC (Trichomonas vaginalis [14]): 8 µg/mL (≈ 14.9 µM); MIC (Candida albicans [15]): 0.25 µg/mL (≈ 0.464 µM); MIC (Candida tropicalis): 128 µg/mL (≈ 238 µM) |
